Laboratory results: article PMC12235443 (RSC Chemical Biology, 2025)
Square brackets hold non-standard residues; d marks the D form. Peptide text beside a SMILES is read from it. 2Nal = N[C@@H](Cc1ccc2ccccc2c1)C(=O)O

How the values were obtained:
[1] = target: iCP-PA28-activated complex (Homo sapiens, UniProt P28062); test: LC-MS hydrolysis of dialanine substrates by iCP-PA28-activated complex; assay type: biochemical; conditions: 25 µM substrate, iCP + 7.5X PA28, 4 hours, triplicate, Fig. 3B
In short: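 Purified human iCP, activated with PA28, incubated with 25 μM test substrate for 4 hours. Each substrate is a modified recognition sequence joined to a constant dialanine cargo, with expected cleavage at the amide bond between them. Products analysed by LC-MS as percent degraded. Triplicate, mean ± standard deviation. Singly modified substrates compared with the unmodified-sequence dialanine control by t-test.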

iCP over sCP = test: Selectivity index, mean iCP percent degraded over sCP percent degraded; assay type: biochemical

| Molecule | Hydrolysis by iCP-PA28-activated complex compared with control ATMWAA [1] | Isoform selectivity for the iCP (iCP over sCP; Fig. 3C conditions) | Increase of substrate selectivity for the iCP compared with the ATMW scaffold (iCP over sCP; ratio of selectivity indices, analogue vs ATMWAA) |
| --- | --- | --- | --- |
| CSCC[C@H](NC(=O)[C@@H](NC(=O)[C@H](C)N)[C@@H](C)O)C(=O)N[C@@H](Cc1ccc2ccccc2c1)C(=O)N[C@@H](C)C(=O)N[C@@H](C)C(N)=O [ATM(2-Nal)] (H-ATM[2Nal]AA-NH2) | hydrolyzed well by the iCP | not isoform selective |  |
| morph-Ala-Orn-(Met?O2)-Trp(7,Me) [mAO(Met=O2) W(7,Me)] |  |  | about 3 fold |
